Activity calls are given as the source filed them. The rule behind the calls is not given here.
Assays:
HT-29 = assay: Growth inhibition of human HT-29 cells after 72 hrs by MTT assay; assay type: functional
In short: (§1)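 Cells kept in DMEM with 10% FBS, glutamine, penicillin/streptomycin at 37 °C, 5% CO2; plated in duplicate at 2500–4000 cells/well, dosed 24 h later during log growth. After 72 h drug exposure, MTT read at 540 nm. […] Assays in triplicate, standard error reported.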

U-87MG ATCC = assay: (§2) Growth inhibition of human U87 cells after 72 hrs by MTT assay; assay type: functional; in short: as §1
MCF7 = assay: Growth inhibition of human MCF7 cells after 72 hrs by MTT assay; assay type: functional; in short: as §1
A2780 = assay: Growth inhibition of human A2780 cells after 72 hrs by MTT assay; assay type: functional; in short: as §1
NCI-H460 = assay: (§3) Growth inhibition of human H460 cells after 72 hrs by MTT assay; assay type: functional; in short: as §1
A-431 = assay: Growth inhibition of human A431 cells after 72 hrs by MTT assay; assay type: functional; in short: as §1
DU-145 = assay: Growth inhibition of human DU145 cells after 72 hrs by MTT assay; assay type: functional; in short: as §1
BE(2)-C = assay: (§4) Growth inhibition of human BE(2)-C cells after 72 hrs by MTT assay; assay type: functional; in short: as §1
SJ-G2 = assay: (§5) Growth inhibition of human SJ-G2 cells after 72 hrs by MTT assay; assay type: functional; in short: as §1
MIA = assay: (§6) Growth inhibition of human MIA cells after 72 hrs by MTT assay; assay type: functional; in short: as §1
SMA = assay: (§7) Growth inhibition of mouse SMA cells after 72 hrs by MTT assay; assay type: functional; in short: as §1
[1] = as §2; assay type: functional, U-87MG ATCC; conditions: U-87 MG; in short: as §1
[2] = as §3; assay type: functional; conditions: NCI-H460, 72 h; in short: as §1
[3] = as §4; assay type: functional; in short: as §1
[4] = as §5; assay type: functional; conditions: SJ-G2, 72 h; in short: as §1
[5] = as §6; assay type: functional; in short: as §1
[6] = as §7; assay type: functional; in short: as §1
P338 = assay: Growth inhibition of mouse […] cells; assay type: functional, cell-based

| SMILES | growth inhibition (GI) (HT-29) | growth inhibition (GI) (U-87MG ATCC) | growth inhibition (GI) (MCF7) | growth inhibition (GI) (A2780) | growth inhibition (GI) (NCI-H460) | growth inhibition (GI) (A-431) | growth inhibition (GI) (DU-145) | growth inhibition (GI) (BE(2)-C) | growth inhibition (GI) (SJ-G2) | growth inhibition (GI) (MIA) | growth inhibition (GI) (SMA) | other results |
| --- | --- | --- | --- | --- | --- | --- | --- | --- | --- | --- | --- | --- |
| Cc1cc2c(c3oc(=O)c(-c4ccccc4)cc13)C(=O)c1c(OC(C)C)cccc1C2=O | Active | Active | Active | Active | Active | Active | Active | Active | Active | Active | Active |  |
| CCCCCCc1cc2c(C)cc3c(c2o1)C(=O)c1c(OC(C)C)cccc1C3=O | Active | Active | Active | Active | Active | Active | Active | Active | Active | Active | Active |  |
| CCCc1cc2c(C)cc3c(c2oc1=O)C(=O)c1c(OC(C)C)cccc1C3=O | Active | Active | Active | Active | Active | Active | Active | Active | Active | Active | Active |  |
| Cc1cc2c(c3oc(=O)c(CCCC#N)cc13)C(=O)c1c(OC(C)C)cccc1C2=O | Active | Active | Active | Active | Active | Active | Active | Active | Active | Active | Active |  |
| Cc1cc2c(c3oc(-c4ccccc4)cc13)C(=O)c1c(OC(C)C)cccc1C2=O | Active | Active | Active | Active | Active | Active |  | Active |  | Active | Active |  |
| CCCCCCc1cc2c(C)cc3c(c2oc1=O)C(=O)c1c(O)cccc1C3=O | Active | Active | Active | Active | Active | Active | Active | Active | Active | Active | Active |  |
| CCCCCCc1cc2c(C)cc3c(c2oc1=O)C(=O)c1c(OC(C)C)cccc1C3=O | Active | Active | Active | Active | Active | Active | Active | Active | Active | Active |  |  |
| CCC(C)(OCc1ccccc1)c1cc2c(C)cc3c(c2oc1=O)C(=O)c1c(OC(C)C)cccc1C3=O (configuration not stated) | Active | Active | Active | Active | Active | Active | Active | Active | Active | Active | Active |  |
| Cc1cc2c(c3oc(-c4ccccc4)cc13)C(=O)c1c(O)cccc1C2=O | Active | Active | Active | Active | Active | Active |  | Active |  | Active | Active |  |
| CCCc1cc2c(C)cc3c(c2o1)C(=O)c1c(OC(C)C)cccc1C3=O | Active | Active | Active | Active | Active | Active | Active | Active | Active | Active | Active |  |
| Cc1cc2c(c3oc(C(=O)c4ccccc4)cc13)C(=O)c1c(O)cccc1C2=O | Active | Active | Active | Active | Active | Active |  | Active |  | Active | Active |  |
| CCCCCCc1cc(=O)c2c(C)cc3c(c2o1)C(=O)c1c(O)cccc1C3=O | Active | Active | Active | Active | Active | Active | Active | Active | Active | Active |  |  |
| Cc1cc2c(c3oc(-c4ccccc4)cc(=O)c13)C(=O)c1c(O)cccc1C2=O | Active | Active | Active | Active | Active | Active | Active | Active |  | Active | Active |  |
| CCCCc1cc2c(C)cc3c(c2oc1=O)C(=O)c1c(OC(C)C)cccc1C3=O | Active | Active | Active | Active | Active | Active | Active | Active | Active | Active | Active |  |
| Cc1cc2c(c3oc(C4(C)CO4)cc(=O)c13)C(=O)c1c(O)cccc1C2=O (racemic) |  |  |  |  |  |  |  |  |  |  |  | GI50 (HT-29; HT-29, 72 h): 2000 nM; GI50 [1]: 990 nM; GI50 (MCF7; MCF7, 72 h): 1300 nM; GI50 (A2780; A2780, 72 h): 290 nM; GI50 [2]: 2100 nM; GI50 (A-431; A-431, 72 h): 950 nM; GI50 (DU-145; DU-145, 72 h): 840 nM; GI50 [3]: 170 nM; GI50 [4]: 800 nM; GI50 [5]: 900 nM; GI50 [6]: 160 nM; IC50 (P338): 1 nM |
